What was measured:
[1] = test system: Liver; assay: NO releasing activity in rat liver homogenate assessed as nitrite formation measured after 120 mins; format: ADME, tissue-based; conditions: tissue homogenate, 2 h
How it was run: (§1)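 Compounds were incubated in rat liver homogenate. Inorganic nitrite and nitrate, the stable NO metabolites, were quantified over time, with the reading taken at 120 min of incubation.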

[2] = test system: Liver; assay: NO releasing activity in rat liver homogenate assessed as nitrate formation measured after 120 mins; format: ADME, tissue-based; conditions: tissue homogenate, 2 h; how it was run: as §1
[3] = biological target: T1, Prostaglandin G/H synthase 2 (Homo sapiens) (UniProt P35354); assay: Inhibition of human recombinant COX-2 assessed as […] production at 10 uM using arachidonic acid as substrate preincubated for 10 mins followed by substrate addition and measured after 2 mins by enzyme immunoassay relative to control; conditions: time 12.0 min
T1 sequence (whole entry): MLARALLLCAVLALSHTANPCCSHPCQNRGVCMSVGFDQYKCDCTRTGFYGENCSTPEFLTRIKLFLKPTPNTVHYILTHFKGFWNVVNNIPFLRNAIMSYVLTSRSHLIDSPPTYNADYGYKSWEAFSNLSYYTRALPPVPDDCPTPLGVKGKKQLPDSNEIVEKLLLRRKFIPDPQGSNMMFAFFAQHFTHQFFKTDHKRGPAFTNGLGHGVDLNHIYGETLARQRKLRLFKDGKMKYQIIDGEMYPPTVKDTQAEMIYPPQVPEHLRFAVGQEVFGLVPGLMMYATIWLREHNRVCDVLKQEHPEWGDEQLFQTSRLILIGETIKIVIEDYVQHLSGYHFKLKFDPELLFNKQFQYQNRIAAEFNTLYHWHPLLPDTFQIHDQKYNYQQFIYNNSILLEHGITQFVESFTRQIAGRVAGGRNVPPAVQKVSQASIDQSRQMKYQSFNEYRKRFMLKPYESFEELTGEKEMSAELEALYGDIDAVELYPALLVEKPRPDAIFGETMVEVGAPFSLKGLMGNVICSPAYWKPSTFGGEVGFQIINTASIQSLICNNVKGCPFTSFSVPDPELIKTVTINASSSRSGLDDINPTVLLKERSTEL
How it was run: (§2)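 PGE2 production was measured with test compound and compared with control samples to give % inhibition. Values are means of n = 3 experiments. IC50 was obtained by fitting a sigmoidal dose–response equation with variable slope.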

[4] = biological target: T2, Prostaglandin G/H synthase 1 (Ovis aries, UniProt P05979); assay: Inhibition of ovine COX-1 assessed as […] production using arachidonic acid as substrate preincubated for 10 mins followed by substrate addition and measured after 2 mins by enzyme immunoassay; how it was run: as §2
T2 sequence (P05979 whole entry): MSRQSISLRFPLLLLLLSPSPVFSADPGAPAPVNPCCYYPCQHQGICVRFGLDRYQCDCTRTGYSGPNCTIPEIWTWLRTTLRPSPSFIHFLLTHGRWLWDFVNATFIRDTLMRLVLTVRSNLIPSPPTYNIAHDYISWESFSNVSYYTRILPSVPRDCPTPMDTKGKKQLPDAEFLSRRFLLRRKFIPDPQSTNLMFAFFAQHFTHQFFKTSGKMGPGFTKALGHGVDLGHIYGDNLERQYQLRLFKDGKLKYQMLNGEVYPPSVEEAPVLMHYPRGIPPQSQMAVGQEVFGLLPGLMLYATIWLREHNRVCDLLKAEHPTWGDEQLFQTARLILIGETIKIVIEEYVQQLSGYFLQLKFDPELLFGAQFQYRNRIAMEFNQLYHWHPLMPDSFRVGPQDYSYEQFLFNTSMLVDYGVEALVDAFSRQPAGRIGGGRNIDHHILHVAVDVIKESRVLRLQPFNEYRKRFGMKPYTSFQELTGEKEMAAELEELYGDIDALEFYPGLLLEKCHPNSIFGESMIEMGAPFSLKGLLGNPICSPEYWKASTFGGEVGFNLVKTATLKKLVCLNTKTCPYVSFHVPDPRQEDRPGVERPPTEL

[5] = test system: Aorta; assay: Vasorelaxant activity in KCl induced normotensive Wistar rat endothelium-denuded aortic rings contraction assessed as maximal vasorelaxing response at 10 uM relative to control; format: functional
How it was run: (§3)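 Rat aortic rings were precontracted with KCl. Vasorelaxing efficacy (Emax) is the % reversal of the KCl-induced vasoconstriction. Potency is pIC50, the −log of the molar concentration giving 50% of Emax. ODQ was used to check for NO dependence.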

[6] = test system: Aorta; assay: Vasorelaxant activity in KCl induced normotensive Wistar rat endothelium-denuded aortic rings contraction assessed as decrease in contractile tone; format: functional, tissue-based; how it was run: as §3
[7] = test system: Mus musculus; assay: Analgesic activity against acetic acid induced mouse model assessed as number of writhes at 5 mg/kg, po measured after 30 mins by abdominal constriction test; format: functional; conditions: 0.5 h
[8] = test system: Mus musculus; assay: Analgesic activity against acetic acid induced mouse model assessed as number of writhes at 10 mg/kg, po measured after 30 mins by abdominal constriction test; format: functional; conditions: 0.5 h
How it was run: (§4)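 Mice were dosed orally, with carboxymethylcellulose (CMC) as vehicle, 30 min before an acetic acid (0.6%) challenge. Abdominal constrictions (writhes) were counted. Values are means of at least seven mice, and percent writhing reduction is relative to vehicle-treated mice. Statistics were P<0.05 and P<0.01 versus vehicle.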

[9] = test system: Mus musculus; assay: Analgesic activity against acetic acid induced mouse model assessed as number of writhes at 20 mg/kg, po measured after 30 mins by abdominal constriction test; format: functional; conditions: 0.5 h; how it was run: as §4
[10] = test system: Mus musculus; assay: Analgesic activity against acetic acid induced mouse model assessed as number of writhes at 40 mg/kg, po measured after 30 mins by abdominal constriction test; format: functional; conditions: 0.5 h; how it was run: as §4
[11] = test system: Mus musculus; assay: Analgesic activity against acetic acid induced mouse model assessed as reduction in writhing at 5 mg/kg, po by abdominal constriction test; format: functional; set-up: scale not given: the % may be the effect or the level left
[12] = test system: Mus musculus; assay: Analgesic activity against acetic acid induced mouse model assessed as reduction in writhing at 10 mg/kg, po by abdominal constriction test; format: functional; set-up: scale not given: the % may be the effect or the level left; how it was run: as §4
[13] = test system: Mus musculus; assay: Analgesic activity against acetic acid induced mouse model assessed as reduction in writhing at 20 mg/kg, po by abdominal constriction test; format: functional; set-up: scale not given: the % may be the effect or the level left; how it was run: as §4
[14] = test system: Mus musculus; assay: Analgesic activity against acetic acid induced mouse model assessed as reduction in writhing at 40 mg/kg, po by abdominal constriction test; format: functional; set-up: scale not given: the % may be the effect or the level left; how it was run: as §4
[15] = test system: Mus musculus; assay: Analgesic activity against acetic acid induced mouse model assessed as number of writhes at 1 mg/kg, po measured after 30 mins by abdominal constriction test; format: functional; conditions: 0.5 h; how it was run: as §4
[16] = test system: Mus musculus; assay: Analgesic activity against acetic acid induced mouse model assessed as number of writhes at 3 mg/kg, po measured after 30 mins by abdominal constriction test; format: functional; conditions: 0.5 h; how it was run: as §4
[17] = test system: Mus musculus; assay: Analgesic activity against acetic acid induced mouse model assessed as reduction in writhing at 1 mg/kg, po by abdominal constriction test; format: functional; set-up: scale not given: the % may be the effect or the level left; how it was run: as §4
[18] = test system: Mus musculus; assay: Analgesic activity against acetic acid induced mouse model assessed as reduction in writhing at 3 mg/kg, po by abdominal constriction test; format: functional; set-up: scale not given: the % may be the effect or the level left; how it was run: as §4

Compound	inhibition [3] [%]	IC50 [4] [µM]	Emax at 10 µM [5] [%]	IC50 [6] [µM]	Activity [8]	Activity [12] [%]	also measured
COc1ccc2cc([C@H](C)C(=O)OCCCCO[N+](=O)[O-])ccc2c1 [NAPROXCINOD]							Activity [1]: 28 µM; Activity [2]: 340.1 µM
Cc1c(CC(=O)NCCO)cc(-c2ccc(S(N)(=O)=O)cc2)n1-c1cccc(F)c1	15						
Cc1c(CC(=O)NCCO)cc(-c2ccc(S(N)(=O)=O)cc2)n1-c1ccc(F)cc1	18						
Cc1c(CC(=O)NCCO[N+](=O)[O-])cc(-c2ccc(S(N)(=O)=O)cc2)n1-c1ccc(F)cc1	16	> 10	74.9	1.51	18.5	44.9	Activity [7]: 26.7; Activity [9]: 15.8; Activity [10]: 16.7; Activity [11]: 20.5%; Activity [13]: 53%; Activity [14]: 50.3%
Cc1c(CC(=O)NCCO[N+](=O)[O-])cc(-c2ccc(S(N)(=O)=O)cc2)n1-c1cccc(F)c1	45	> 10	67.5	3.24	16.7	50.3	Activity [15]: 21.8; Activity [16]: 19.4; Activity [17]: 35.1%; Activity [18]: 42.3%
